Assays:
[1] = Population pharmacokinetics; format: in vivo, human
Outline: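 Plasma drug measured by validated LC-MS/MS; LLOQ 2.08 or 2.18 ng/mL. Intensive sampling on cycle 1 day 4 and cycle 2 day 1, pre-dose to 8 h post-dose, plus pre-dose samples on cycle 1 day 8 and cycle 2 day 10. Prior model built on 505 subjects from eight studies applied by nonlinear mixed-effects (FOCEI). Checked by diagnostic plots, VPCs and NPDE.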

1L DLBCL = format: in vivo, human; settings: all-comers and BCL-2-IHC-positive subpopulations, logistic regression
Outline: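 Phase 2 1L DLBCL patients (n = 199) given 800 mg test compound on a 10/21-day schedule with R-CHOP. PET-CT complete response assessed at the end-of-treatment visit, 6–8 weeks from day 1 of the last cycle. Logistic regression (logit link) on nominal AUCss; α = 0.05 for the exposure coefficient. Covariates added by forward stepwise selection at α = 0.01.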

[2] = fixed at legacy model estimate ref 13, cited from earlier work
[3] = legacy model, 50 subjects receiving venetoclax + R ref 13; cited from earlier work
[4] = phase 3 MURANO study, R/R CLL ref 19; cited from earlier work
[5] = tested on: circulating lymphocyte counts; settings: cited from earlier work
tumor size = settings: cited from earlier work
[6] = food effect on relative bioavailability

In the case of `CC1(C)CCC(CN2CCN(c3ccc(C(=O)NS(=O)(=O)c4ccc(NCC5CCOCC5)c([N+](=O)[O-])c4)c(Oc4cnc5[nH]ccc5c4)c3)CC2)=C(c2ccc(Cl)cc2)C1` [venetoclax], the half-life ([1]; human, plasma, oral) was 25.2 h, the “θV2/F,GO27878 (study effect on V2/F)” value ([1]; multiplicative CAVALLI study effect relative to legacy model) was 2.33 and the “Association between venetoclax AUCss nominal and PET-CR rates” value (1L DLBCL) was “No clear association”. For the same molecule, the “θCL/F, moderate CYP3A inhibitor” value ([2]; covariate effect on CL/F) was 0.84, the “θCL/F, strong CYP3A inhibitor” value ([2]; covariate effect on CL/F) was 0.18 and the “θCL/F,OATP1B3 inhibitor” value ([2]; covariate effect on CL/F) was 0.85. The “θV2/F, CLL/SLL/NHL” value ([2]; covariate effect on V2/F) was 1.71, the “θV2/F,SEX=female” value ([2]; covariate effect on V2/F) was 0.68 and the CL/F ([2]; final PopPK model) was 447 L/day. The Q/F ([2]; final PopPK model) was 97.2 L/day, the V2/F ([2]; final PopPK model) was 118 L and the V3/F ([2]; final PopPK model) was 119 L. For the same molecule, the ka ([2]; first-order absorption rate constant) was 3.72 day⁻¹, the “θF1,FOOD=fasting” value [2, 6] was 0.34 and the “θF1,FOOD=fed” value [2, 6] was 1.23. For the same molecule, the “θF1,FOOD=high fat” value [2, 6] was 1.43, the “θF1,FOOD=moderate fat” value [2, 6] was 1.31 and the “Variability (CV) of CL/F” value ([2]; inter-individual variability) was “CV = 39.1%”. For the same molecule, the “Variability (CV) of F1” value ([2]; inter-individual variability) was “CV = 31.2%”, the “Variability (CV) of V2/F” value ([2]; inter-individual variability) was “CV = 45.3%” and the “ω^2CL/F” value ([2]; inter-individual variance) was 0.15. The “ω^2F1” value ([2]; inter-individual variance) was 0.10, the “ω^2V2/F” value ([2]; inter-individual variance) was 0.21 and the “σ^2add” value ([2]; residual variance, additive) was 3.07 × 10^–7. For the same molecule, the “σ^2prop” value ([2]; residual variance, proportional) was 0.22, the “Increase of venetoclax CL/F by concomitant R administration” value [3] was 1.21 fold and the “Increase in CL/F for venetoclax when co-administered with R” value [4] was 7%. For the same molecule, the “EC50 for circulating lymphocyte counts” value [5] was 0.00863 µg/mL and the “EC50 for tumor size” value (tumor size) was 0.146 µg/mL.

Source: PMC8799559 (Advances in Therapy, 2021)
